# Measured values from different studies.
# Lines come from different studies, so protocols differ.
# Transmembrane protease serine 6: Transmembrane protease serine 6 (Homo sapiens, UniProt Q8IU80)
# Palmitoyl-protein thioesterase 1: Palmitoyl-protein thioesterase 1 (Homo sapiens, UniProt P50897)
# EGFR: Epidermal growth factor receptor (EGFR, Homo sapiens, UniProt P00533)
SMILES,target,effect on,action,technique,concentration,measurement,value
COc1cc(-c2cncc3c2CN(C)Cc2cc(N4CCNCC4)ccc2-3)cc(OC)c1OC,"Protein kinase C delta type (PRKCD, Homo sapiens, UniProt Q05655)",enzyme activity,inhibitor,,1 µM,remaining activity,104%
CC(C)(NC(=O)[C@H](Cc1cscn1)NC(=O)CCc1ccccc1)C(=O)N[C@@H](CCCNC(=N)N)C(=O)c1nc2ccccc2s1,Transmembrane protease serine 6,enzyme activity,inhibitor,,0.1 µM,remaining activity,22%
C/C=C\c1ccc(O)c(OC)c1,Palmitoyl-protein thioesterase 1,enzyme activity,inhibitor,,312 µM,inhibition,22.2%
Cc1ccc2c(-c3cc4c(CN5CCN(Cc6ccccn6)CC5)cnc(C)c4o3)cc(=O)oc2c1,EGFR,enzyme activity,inhibitor,ADP detection,1 µM,inhibition,60 to 80%
C[C@H](O)[C@@H](NC(=O)[C@H](Cc1cscn1)NC(=O)CCc1ccccc1)C(=O)N[C@@H](CCCNC(=N)N)C(=O)c1nc2ccccc2s1,Transmembrane protease serine 6,enzyme activity,inhibitor,,0.1 µM,remaining activity,10%
Cc1cc([C@@H](C)Nc2ccccc2C(=O)O)c2nc(N3CCC(F)(F)CC3)c(C#N)c(=O)n2c1,"Mitogen-activated protein kinase 8 (MAPK8, Homo sapiens, UniProt P45983)",binding,,competition with immobilised ligand,10 µM,remaining binding,100%
CNc1ncc2c(/C=C/C(=O)N3CCC(OC)CC3)nn(Cc3cccc(C(F)(F)F)c3)c2n1,"Serine/threonine-protein kinase B-raf (BRAF, Homo sapiens, UniProt P15056)",enzyme activity,inhibitor,radiometric,1 µM,remaining activity,79%
N=C(N)NCCC[C@H](NC(=O)[C@@H](NC(=O)[C@H](Cc1cscn1)NC(=O)CCc1ccccc1)C(c1ccccc1)c1ccccc1)C(=O)c1nc2ccccc2s1,Transmembrane protease serine 6,enzyme activity,inhibitor,,0.1 µM,remaining activity,65%
C[C@@H]1O[C@@H](OC[C@H]2O[C@@H](Oc3c(-c4ccc(O)c(O)c4)oc4cc(O)cc(O)c4c3=O)[C@H](O)[C@@H](O)[C@@H]2O)[C@H](O)[C@H](O)[C@H]1O,Palmitoyl-protein thioesterase 1,enzyme activity,inhibitor,,125 µM,inhibition,61.8%
N=C(N)NCCC[C@H](NC(=O)[C@@H]1CCCN1C(=O)[C@H](Cc1cscn1)NC(=O)CCc1ccccc1)C(=O)c1nc2ccccc2s1,Transmembrane protease serine 6,enzyme activity,inhibitor,,0.1 µM,remaining activity,60%
Cc1ccc2c(-c3cc4c(CNCc5cccnc5)cnc(C)c4o3)cc(=O)oc2c1C,EGFR,enzyme activity,inhibitor,ADP detection,1 µM,inhibition,90 to 100%
c1coc(CNc2ncnc3[nH]cnc23)c1,Palmitoyl-protein thioesterase 1,enzyme activity,inhibitor,,125 µM,inhibition,8.93%
O=C(CCn1c(=O)ccc2ccccc21)N1CCOCC1,EGFR,enzyme activity,inhibitor,,10 µM,inhibition,86.8%
N=C(N)NCCC[C@H](NC(=O)[C@H](Cc1cccc(I)c1)NC(=O)[C@H](Cc1cscn1)NC(=O)CCc1ccccc1)C(=O)c1nc2ccccc2s1,Transmembrane protease serine 6,enzyme activity,inhibitor,,0.1 µM,remaining activity,92%
NC(=O)N[C@@H](CCC(=O)O)C(=O)O,Palmitoyl-protein thioesterase 1,enzyme activity,inhibitor,,125 µM,inhibition,40.4%
N=C(N)NCCC[C@H](NC(=O)[C@@H](NC(=O)[C@H](Cc1cscn1)NC(=O)CCc1ccccc1)c1ccccc1)C(=O)c1nc2ccccc2s1,Transmembrane protease serine 6,enzyme activity,inhibitor,,0.1 µM,remaining activity,6%
CC(=O)O[C@@]12CO[C@@H]1C[C@H](O)[C@@]1(C)C(=O)[C@H](O)C3=C(C)[C@@H](OC(=O)[C@H](O)[C@@H](NC(=O)OC(C)(C)C)c4ccccc4)C[C@@](O)([C@@H](OC(=O)c4ccccc4)[C@H]21)C3(C)C,Palmitoyl-protein thioesterase 1,enzyme activity,inhibitor,,125 µM,inhibition,10.3%
CC(C)C(C)(NC(=O)[C@H](Cc1cscn1)NC(=O)CCc1ccccc1)C(=O)N[C@@H](CCCNC(=N)N)C(=O)c1nc2ccccc2s1 (stereo partly drawn),Transmembrane protease serine 6,enzyme activity,inhibitor,,0.1 µM,remaining activity,96%
COc1ccc2[nH]cc(CCNC(C)=O)c2c1,Palmitoyl-protein thioesterase 1,enzyme activity,inhibitor,,125 µM,inhibition,8.97%
Cc1ncc(CN2CCN(Cc3ccccn3)CC2)c2cc(C(=O)c3ccc4c(c3)OCCO4)oc12,"Epidermal growth factor receptor (EGFR, Homo sapiens, UniProt P00533, L858R/T790M)",enzyme activity,inhibitor,ADP detection,1 µM,inhibition,65 to 75%
CC(C)C[C@@H](C(=O)N[C@H](C(=O)OC1CCCC1)c1ccccc1)[C@H](O)C(=O)NO,Palmitoyl-protein thioesterase 1,enzyme activity,inhibitor,,625 µM,inhibition,8.02%
N=C(N)NCCC[C@H](NC(=O)[C@H](Cc1ccncc1)NC(=O)[C@H](Cc1cscn1)NC(=O)CCc1ccccc1)C(=O)c1nc2ccccc2s1,Transmembrane protease serine 6,enzyme activity,inhibitor,,0.1 µM,remaining activity,68%
C=CC(=O)N1CCC(COCC(=O)N2CCN(c3nc(-c4cnc(N)nc4C(F)F)nc(N4CCOC[C@@H]4C)n3)CC2)CC1,"Ribosomal protein S6 kinase alpha-2, N-terminal kinase domain (RPS6KA2, Homo sapiens, UniProt Q15349)",binding,,competition with immobilised ligand,1 µM,remaining binding,100%
C=C1C(=O)O[C@H]2[C@H]1CC/C(C)=C/CC[C@@]1(C)O[C@@H]21,Palmitoyl-protein thioesterase 1,enzyme activity,inhibitor,,125 µM,inhibition,-5.16%
